Measured values taken from publication PMC2606940 (The Journal of General Physiology, 2009).
Like-named read-outs stand apart in the source and are kept apart here.

Target: T1, CLC-0 E166C/K519M mutant (E127/K519M) (Torpedo marmorata, UniProt P21564, C212S/E166C/K519M)
T1 sequence (P21564 1-805 E166C/C212S/K519M): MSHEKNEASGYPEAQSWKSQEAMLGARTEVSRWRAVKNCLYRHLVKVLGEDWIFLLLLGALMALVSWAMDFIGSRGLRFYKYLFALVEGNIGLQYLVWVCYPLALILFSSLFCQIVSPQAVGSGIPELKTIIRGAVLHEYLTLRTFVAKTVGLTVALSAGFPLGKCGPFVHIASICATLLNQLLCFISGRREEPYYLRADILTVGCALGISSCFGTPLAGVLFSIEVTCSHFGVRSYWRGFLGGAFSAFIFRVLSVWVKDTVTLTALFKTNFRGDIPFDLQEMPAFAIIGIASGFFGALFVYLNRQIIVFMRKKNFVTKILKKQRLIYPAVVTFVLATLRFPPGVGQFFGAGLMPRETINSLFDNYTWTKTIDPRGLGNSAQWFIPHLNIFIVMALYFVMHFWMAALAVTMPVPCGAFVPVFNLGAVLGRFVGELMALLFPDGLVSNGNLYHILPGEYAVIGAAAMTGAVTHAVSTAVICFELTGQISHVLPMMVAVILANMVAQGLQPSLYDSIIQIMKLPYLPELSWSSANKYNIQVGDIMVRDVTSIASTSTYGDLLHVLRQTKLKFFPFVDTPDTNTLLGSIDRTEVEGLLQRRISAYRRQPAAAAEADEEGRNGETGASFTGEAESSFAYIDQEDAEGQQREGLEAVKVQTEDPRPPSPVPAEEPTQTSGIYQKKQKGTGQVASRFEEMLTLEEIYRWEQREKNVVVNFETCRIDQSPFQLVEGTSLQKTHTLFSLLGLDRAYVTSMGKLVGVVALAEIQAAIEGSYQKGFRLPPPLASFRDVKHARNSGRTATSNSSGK
Type: cell-based
Conditions: for IC50: read-out: Apparent affinity (K1/2)
In short: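 CLC-0 mutants in the C212S background were transfected into HEK293 cells with lipofectamine and recorded 1–3 d later as excised inside-out patches. Both sides held 130 mM NaCl, 5 mM MgCl2, 10 mM HEPES and 1 mM EGTA, pH 7.4. CPA was perfused continuously onto the cytoplasmic face. Steady-state current over the last 10 ms was normalized to bracketing blocker-free controls and fitted to a Langmuir function for K1/2. Values are mean ± SEM of ~4–6 patches.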

Q: Which IC50 (−40 mV) does the source give for `O=C(O)COc1ccc(Cl)cc1` [CPA, p-chlorophenoxy acetate] here?
A: 378 ± 7 µM

Q: What about the IC50 (−60 mV) of the same compound?
A: 271 ± 5 µM

Q: And the IC50 (−80 mV)?
A: 194 ± 4 µM

Q: And the IC50 (−100 mV)?
A: 141 ± 5 µM

Q: And the IC50 (−120 mV)?
A: 98 ± 4 µM

Q: And the IC50 (−140 mV)?
A: 69 ± 4 µM

Q: And the IC50 (−160 mV)?
A: 51 ± 4 µM

Q: And the apparent koff (−160 mV)?
A: 10.5 s⁻¹

Q: What about the apparent kon (−160 mV) of the same compound?
A: 170000 M⁻¹ s⁻¹
